Activity, Kd and MIC99 data for 38 molecules are collected here from ChEMBL document CHEMBL2321876.

Structures are written as SMILES. ≈ marks a conversion by molar mass, not a printed value. Calls of active or inactive are those of the source. No rule for the calls is given here.

For assay [1], the system named is Acinetobacter baumannii. Description: Antibacterial activity against Acinetobacter baumannii ATCC 19606 using iron-deficient M9 minimal media after 15 hrs by broth microdilution assay. Format: functional, organism-based. Conditions: ATCC 19606 = CIP 70.34 = JCM 6841. In a few lines: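 ATCC 19606 grown overnight at 30 °C on LB agar, washed twice and resuspended in M9 minimal medium with 0.2% casamino acids and 200 μM dipyridyl. Inoculated at A600 0.0003 in this medium plus 1 μM FeCl3. Inhibitors from DMSO at 100 μM final, in triplicate. Tetracycline (100 ng/mL) and 1% DMSO as controls. Incubated at 30 °C; A600 read at 15 h.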
(In broth dilution the organism is exposed to a series of concentrations in liquid medium.)

Assay [2] has as its system Acinetobacter baumannii. As to the kind of experiment: Antibacterial activity against Acinetobacter baumannii ATCC 19606 using iron-replete M9 minimal media after 15 hrs by broth microdilution assay. It is filed as functional, organism-based. Conditions: ATCC 19606 = CIP 70.34 = JCM 6841. A digest of the protocol: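 ATCC 19606 grown overnight at 30 °C on LB agar, washed twice in dipyridyl-containing M9/casamino acids medium, then diluted to A600 0.0003 in M9 minimal medium with 0.2% casamino acids plus 200 μM FeCl3. Inhibitors from DMSO at 100 μM final, in triplicate. Controls were tetracycline (100 ng/mL) and 1% DMSO. Incubated at 30 °C, A600 measured at 15 h.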

Assay [3] in a line: Displacement of Fl-Sal-AMS from Acinetobacter baumanni BasE expressed in Escherichia coli after 30 mins by fluorescence polarization assay. Details: species or system Acinetobacter baumannii. As to conditions: read-out: Kd. On the technique in general: In fluorescence polarisation assays a small probe gives low polarisation when free and higher when bound to something large.

Assay [4] can be described thus: Displacement of Fl-Sal-AMS from Mycobacterium tuberculosis MbtA expressed in Escherichia coli after 30 mins by fluorescence polarization assay.
Assay [5] concerns Mycobacterium tuberculosis. As to the kind of experiment: Bacteriostatic activity against Mycobacterium tuberculosis H37Rv using iron-replete GAST media after 10 to 14 days by broth microdilution assay. Format: functional. In a few lines: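 Broth microdilution in GAST supplemented with 200 μM FeCl₃, in quadruplicate, with compounds from DMSO stocks and DMSO-matched controls. Isoniazid served as positive control. Inoculum 10⁴–10⁵ cells/assay, 100 μL/well, 37 °C. OD₆₂₀ was read at 10–14 days, when untreated controls reached 0.2–0.3.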

The subject of assay [6] is Mycobacterium tuberculosis. As to the kind of experiment: Bacteriostatic activity against Mycobacterium tuberculosis H37Rv using iron-deficient GAST media after 10 to 14 days by broth microdilution assay. It is filed as functional. In a few lines: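 Broth microdilution in iron-deficient GAST, in quadruplicate, with compounds from DMSO stocks and DMSO-matched control wells. Isoniazid served as positive control. Initial density 10⁴–10⁵ cells/assay, 100 μL/well, 37 °C. Growth was read as OD at 620 nm at 10–14 days, when untreated controls reached OD₆₂₀ 0.2–0.3.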

On to `O=C(O)c1cc(/C=C/c2ccccc2)nc2c1cnn2Cc1ccncc1`, for which the result in the assay with Acinetobacter baumannii [1] and in the assay with Acinetobacter baumannii [2] was inactive. Moreover, the figures for the Kd in assay [3] and in assay [4] were 0.28 µM and 5.1 µM, respectively.

On to `O=C(O)c1cc(-c2ccccc2-c2ccccc2Cl)nc2c1cnn2Cc1ccncc1`, for which the outcome in the assay with Acinetobacter baumannii [1] and in the assay on Acinetobacter baumannii [2] was inactive. Further, the values for the Kd in assay [3] and in assay [4] were 19.7 µM and more than 50 µM, respectively.

Turning to `Cc1ccccc1-c1cc(C(=O)O)c2cnn(Cc3ccncc3)c2n1`, the result in the assay with Acinetobacter baumannii [1] and with Acinetobacter baumannii [2] was inactive. Moreover, the figures for the Kd in assay [3] and in assay [4] were 2.15 µM and more than 100 µM, respectively.

For `O=C(O)c1cc(C#Cc2ccccc2)nc2c1cnn2Cc1ccncc1`, the outcome in the assay on Acinetobacter baumannii [1] and in the assay with Acinetobacter baumannii [2] was inactive. Besides, the figures for the Kd in assay [3] and in assay [4] were 0.421 µM and 3 µM, respectively.

On to `O=C(O)c1cc(-c2ccc(-c3ccc(Br)cc3)cc2)nc2c1cnn2Cc1ccncc1`, for which the outcome in the assay on Acinetobacter baumannii [1] and with Acinetobacter baumannii [2] was inactive. Besides, the Kd (as a rule, the free concentration of one partner at which half of the binding sites on the other are occupied at equilibrium, for simple one-to-one binding) in assay [3] turned out to be 0.181 µM; in assay [4] it was 19.7 µM.

As for `O=C(O)c1cc(-c2cncnc2)nc2c1cnn2Cc1ccncc1`, the result in the assay on Acinetobacter baumannii [1] and in the assay with Acinetobacter baumannii [2] was inactive. Besides, the Kd is 0.583 µM in assay [3] and 13.6 µM in assay [4].

For `O=C(O)c1cc(-c2ccc(CO)cc2)nc2c1cnn2Cc1ccncc1`, the result with Acinetobacter baumannii [1] and in the assay with Acinetobacter baumannii [2] was inactive. In addition, the Kd in assay [3] came out at 0.247 µM; in assay [4], 3.7 µM.

With `NC(=O)c1cc(-c2ccccc2)nc2c1cnn2Cc1ccncc1`, the result with Acinetobacter baumannii [1] and in the assay on Acinetobacter baumannii [2] was inactive. In addition, the Kd in assay [3] was 0.0668 µM; in assay [4], 8.57 µM.

Turning to `O=C(O)c1cc(-c2ccco2)nc2c1cnn2Cc1ccncc1`, the outcome with Acinetobacter baumannii [1] and in the assay on Acinetobacter baumannii [2] was inactive. In addition, the figures for the Kd in assay [3] and in assay [4] were 0.342 µM and 19.5 µM, respectively.

Regarding `O=C(O)c1cc(-c2ccc(Cl)s2)nc2c1cnn2Cc1ccncc1`, the MIC99 in assay [5] and in assay [6] was 50 µM (≈ 18.5 µg/mL) in each case. Besides, the result in the assay on Acinetobacter baumannii [1] and in the assay on Acinetobacter baumannii [2] was inactive.

For `O=C(O)c1cc(-c2cccc(O)c2)nc2c1cnn2Cc1ccncc1`, the outcome with Acinetobacter baumannii [1] and in the assay with Acinetobacter baumannii [2] was inactive. The Kd was found to be 0.124 µM in assay [3] and 7.67 µM in assay [4].

For the molecule `O=C(O)c1cc(-c2cccnc2)nc2c1cnn2Cc1ccncc1`, the result in the assay with Acinetobacter baumannii [1] and in the assay on Acinetobacter baumannii [2] was inactive. Besides, the Kd in assay [3] amounted to 0.132 µM; in assay [4], 16.8 µM.

On to `Cc1csc(-c2cc(C(=O)O)c3cnn(Cc4ccncc4)c3n2)c1`, for which the outcome with Acinetobacter baumannii [1] and in the assay on Acinetobacter baumannii [2] was inactive. The Kd in assay [3] was found to be 0.0869 µM; in assay [4] it was 2.54 µM.

For the molecule `Nc1cc(-c2ccccc2)nc2c1cnn2Cc1ccncc1`, the outcome with Acinetobacter baumannii [1] and in the assay with Acinetobacter baumannii [2] was inactive. For the same molecule, the Kd in assay [3] was 0.2 µM; in assay [4], 36.4 µM.

For the molecule `C=Cc1cc(C(=O)O)c2cnn(Cc3ccncc3)c2n1`, the result with Acinetobacter baumannii [1] and in the assay on Acinetobacter baumannii [2] was inactive. The Kd in assay [3] is 1.9 µM; in assay [4], more than 100 µM.

Turning to `CCOC(=O)c1cc(-c2ccc(Cl)s2)nc2c1cnn2Cc1ccncc1`, the MIC99 in assay [5] and in assay [6] was 25 µM (≈ 9.97 µg/mL) throughout.

For `CCNC(=O)c1cc(-c2ccccc2)nc2c1cnn2Cc1ccncc1`, the result with Acinetobacter baumannii [1] and in the assay with Acinetobacter baumannii [2] was inactive. Besides, the Kd in assay [3] is 0.908 µM; in assay [4] it was more than 50 µM.

`O=C(O)c1cc(-c2ccc3[nH]ccc3c2)nc2c1cnn2Cc1ccncc1`: the result in the assay on Acinetobacter baumannii [1] and in the assay with Acinetobacter baumannii [2] was inactive. Besides, the dissociation constant (Kd) was 0.0618 µM in assay [3] and 2.9 µM in assay [4].

Take `O=C(O)c1ccc(-c2cc(C(=O)O)c3cnn(Cc4ccncc4)c3n2)cc1`: the outcome in the assay on Acinetobacter baumannii [1] and in the assay with Acinetobacter baumannii [2] was inactive. The Kd in assay [3] was 0.776 µM; in assay [4], 6.1 µM.

In the case of `O=C(NC1CC1)c1cc(-c2ccccc2)nc2c1cnn2Cc1ccncc1`, the result in the assay with Acinetobacter baumannii [1] and in the assay with Acinetobacter baumannii [2] was inactive. The figures for the Kd in assay [3] and in assay [4] were 0.15 µM and more than 100 µM, respectively.

On to `OCc1cc(-c2ccccc2)nc2c1cnn2Cc1ccncc1`, for which the outcome with Acinetobacter baumannii [1] and in the assay with Acinetobacter baumannii [2] was inactive. For the same molecule, the figures for the Kd in assay [3] and in assay [4] were 0.102 µM and 16.8 µM, respectively.

Consider `CC(C)NC(=O)c1cc(-c2ccccc2)nc2c1cnn2Cc1ccncc1`, for which the outcome with Acinetobacter baumannii [1] and in the assay on Acinetobacter baumannii [2] was inactive. The Kd in assay [3] was 0.164 µM; in assay [4] it was more than 100 µM.

In the case of `CCOC(=O)c1cc(-c2ccc(Oc3ccccc3)cc2)nc2c1cnn2Cc1ccncc1`, the MIC99 (commonly an inhibitory concentration at the 99% level, which refers to growth in some studies and to a panel of isolates in others) in assay [5] was determined as 100 µM (≈ 45 µg/mL); in assay [6], 50 µM (≈ 22.5 µg/mL).

Consider `Cc1ccc(-c2cc(C(=O)O)c3cnn(Cc4ccncc4)c3n2)s1`, for which the outcome in the assay on Acinetobacter baumannii [1] and in the assay with Acinetobacter baumannii [2] was inactive. Further, the results for the Kd in assay [3] and in assay [4] were 0.0076 µM and 2.6 µM, respectively.

Regarding `O=C(O)c1cc(-c2cccc3cccnc23)nc2c1cnn2Cc1ccncc1`, the outcome with Acinetobacter baumannii [1] and with Acinetobacter baumannii [2] was inactive. Further, the results for the Kd in assay [3] and in assay [4] were 0.776 µM and 22.5 µM, respectively.

In the case of `NC(=O)c1ccc(-c2cc(C(=O)O)c3cnn(Cc4ccncc4)c3n2)cc1`, the outcome in the assay with Acinetobacter baumannii [1] and with Acinetobacter baumannii [2] was inactive. The equilibrium dissociation constant (Kd) in assay [3] was determined as 0.288 µM; in assay [4], 1 µM.

With `CCOC(=O)c1cc(-c2ccc(C(=O)c3ccccc3)cc2)nc2c1cnn2Cc1ccncc1`, the MIC99 in assay [5] and in assay [6] was more than 125 µM each time.

Take `O=C(O)c1cc(-c2ccc(F)cc2F)nc2c1cnn2Cc1ccncc1`: the outcome with Acinetobacter baumannii [1] and in the assay on Acinetobacter baumannii [2] was inactive. Further, the Kd in assay [3] came to 0.0426 µM; in assay [4], 8 µM.

For `O=C(O)c1cc(-c2ccc(O)cc2)nc2c1cnn2Cc1ccncc1`, the result in the assay with Acinetobacter baumannii [1] and in the assay with Acinetobacter baumannii [2] was inactive. For the same molecule, the Kd in assay [3] turned out to be 0.00885 µM; in assay [4] it was 3.7 µM.

Take `O=C(O)c1cc(-c2ccccc2)cc2c1cnn2Cc1ccncc1`: the outcome with Acinetobacter baumannii [1] and in the assay with Acinetobacter baumannii [2] was inactive. Further, the results for the Kd in assay [3] and in assay [4] were 0.0848 µM and 27.6 µM, respectively.

Take `O=C(O)c1cc(-c2ccccc2)cc2c1ccn2Cc1ccncc1`: the outcome in the assay on Acinetobacter baumannii [1] and in the assay with Acinetobacter baumannii [2] was inactive. In addition, the Kd is 52.2 µM in assay [3] and 161 µM in assay [4].

For `CNC(=O)c1cc(-c2ccccc2)nc2c1cnn2Cc1ccncc1`, the outcome in the assay on Acinetobacter baumannii [1] and with Acinetobacter baumannii [2] was inactive. The Kd in assay [3] is 0.42 µM; in assay [4], more than 50 µM.

In the case of `CCCCCCCCCCCCOc1ccc(-c2cc(C(=O)O)c3cnn(Cc4ccncc4)c3n2)cc1`, the result in the assay with Acinetobacter baumannii [1] and in the assay on Acinetobacter baumannii [2] was inactive. Besides, the Kd is 28.4 µM in assay [3] and more than 50 µM in assay [4].

`COc1ccc(-c2cc(C(=O)O)c3cnn(Cc4ccncc4)c3n2)cc1`: the result in the assay on Acinetobacter baumannii [1] and in the assay on Acinetobacter baumannii [2] was inactive. Moreover, the figures for the Kd in assay [3] and in assay [4] were 0.0782 µM and 3.23 µM, respectively.

For `CCCNC(=O)c1cc(-c2ccccc2)nc2c1cnn2Cc1ccncc1`, the result with Acinetobacter baumannii [1] and in the assay with Acinetobacter baumannii [2] was inactive. Also, the Kd in assay [3] was 0.249 µM; in assay [4], more than 50 µM.

Regarding `COc1ccc(COc2ccc(-c3cc(C(=O)O)c4cnn(Cc5ccncc5)c4n3)cc2)cc1`, the result with Acinetobacter baumannii [1] and in the assay on Acinetobacter baumannii [2] was inactive. Moreover, the Kd in assay [3] was 0.0445 µM; in assay [4], 5.8 µM.

As for `O=C(O)c1cc(-c2cccc(Cl)c2)nc2c1cnn2Cc1ccncc1`, the outcome with Acinetobacter baumannii [1] and in the assay with Acinetobacter baumannii [2] was inactive. In addition, the Kd was 0.026 µM in assay [3] and 4.6 µM in assay [4].

On to `Nc1ccc(-c2cc(C(=O)O)c3cnn(Cc4ccncc4)c3n2)cc1`, for which the outcome with Acinetobacter baumannii [1] and in the assay with Acinetobacter baumannii [2] was inactive. For the same molecule, the Kd in assay [3] was 0.0782 µM; in assay [4], 4.08 µM.
